Experimental data: ChEMBL document CHEMBL4814057, “4-4-(Anilinomethyl)-3-[4-(trifluoromethyl)phenyl]-1H-pyrazol-1-ylbenzoic acid derivatives as potent anti-gram-positive bacterial agents” (Eur J Med Chem, 2021)
Converted amounts (≈) assume the structure as drawn. The source made the active and inactive calls. The calls are words filed in the database; no cut-off is given here.

Experiments:
Staphylococcus aureus [1] = assay: Antimicrobial activity against methicillin-susceptible Staphylococcus aureus ATCC 25923 assessed as bacterial growth inhibitions by CLSI protocol based microdilution method; assay type: functional
Staphylococcus aureus [2] = assay: Antimicrobial activity against antibiotic-resistant Staphylococcus aureus BM-2312 assessed as bacterial growth inhibitions by CLSI protocol based microdilution method; assay type: functional
Staphylococcus aureus [3] = assay: Antimicrobial activity against methicillin-resistant Staphylococcus aureus ATCC 33591 assessed as bacterial growth inhibitions by CLSI protocol based microdilution method; assay type: functional
Staphylococcus aureus [4] = assay: Antimicrobial activity against methicillin-resistant Staphylococcus aureus ATCC 700699 assessed as bacterial growth inhibitions by CLSI protocol based microdilution method; assay type: functional
Staphylococcus aureus [5] = assay: Antimicrobial activity against methicillin-resistant Staphylococcus aureus ATCC 33592 assessed as bacterial growth inhibitions by CLSI protocol based microdilution method; assay type: functional
[6] = tested on: Staphylococcus epidermidis; assay: Antimicrobial activity against methicillin-resistant Staphylococcus epidermidis ATCC 700296 assessed as bacterial growth inhibitions by CLSI protocol based microdilution method; assay type: functional
Bacillus subtilis = assay: Antimicrobial activity against Bacillus subtilis ATCC 6623 assessed as bacterial growth inhibitions by CLSI protocol based microdilution method; assay type: functional
How it was run: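 Broth microdilution starting at 50 µg/ml with 2-fold serial dilutions; run in triplicate.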

Enterococcus faecium = assay: Antimicrobial activity against vancomycin-resistant Enterococcus faecium ATCC 700221 assessed as bacterial growth inhibitions by CLSI protocol based microdilution method; assay type: functional
Enterococcus faecalis = assay: Antimicrobial activity against vancomycin-susceptible Enterococcus faecalis ATCC 29212 assessed as bacterial growth inhibitions by CLSI protocol based microdilution method

| SMILES | MIC (Staphylococcus aureus [1]) [µg/mL] | MIC (Staphylococcus aureus [2]) [µg/mL] | MIC (Staphylococcus aureus [3]) | MIC (Staphylococcus aureus [4]) | MIC (Staphylococcus aureus [5]) | MIC [6] [µg/mL] | MIC (Bacillus subtilis) | MIC (Enterococcus faecium) | MIC (Enterococcus faecalis) |
| --- | --- | --- | --- | --- | --- | --- | --- | --- | --- |
| O=C(O)c1ccc(-n2cc(CNc3cccc(F)c3)c(-c3ccc(C(F)(F)F)cc3)n2)cc1 | 3.12 (≈ 6.85 µM) | 3.12 (≈ 6.85 µM) | 3.12 µg/mL (≈ 6.85 µM) | 3.12 µg/mL (≈ 6.85 µM) | 3.12 µg/mL (≈ 6.85 µM) | 6.25 (≈ 13.7 µM) | 1.56 µg/mL (≈ 3.43 µM) | 6.25 µg/mL (≈ 13.7 µM) | 25 µg/mL (≈ 54.9 µM) |
| NS(=O)(=O)c1ccc(NCc2cn(-c3ccc(C(=O)O)cc3)nc2-c2ccc(C(F)(F)F)cc2)cc1 | 50 (≈ 96.8 µM) | 50 (≈ 96.8 µM) | 50 µg/mL (≈ 96.8 µM) | 0.39 µg/mL (≈ 0.755 µM) | 50 µg/mL (≈ 96.8 µM) | 50 (≈ 96.8 µM) | 50 µg/mL (≈ 96.8 µM) | inactive | inactive |
| O=C(O)c1ccc(-n2cc(CNc3cc(Cl)cc(Cl)c3)c(-c3ccc(C(F)(F)F)cc3)n2)cc1 | 0.78 (≈ 1.54 µM) | 0.78 (≈ 1.54 µM) | 0.78 µg/mL (≈ 1.54 µM) | 0.78 µg/mL (≈ 1.54 µM) | 0.78 µg/mL (≈ 1.54 µM) | 0.78 (≈ 1.54 µM) | 0.78 µg/mL (≈ 1.54 µM) | 0.78 µg/mL (≈ 1.54 µM) | 1.56 µg/mL (≈ 3.08 µM) |
| O=C(O)c1ccc(-n2cc(CNc3ccc(Cl)c(C(F)(F)F)c3)c(-c3ccc(C(F)(F)F)cc3)n2)cc1 | 0.78 (≈ 1.44 µM) | 0.78 (≈ 1.44 µM) | 0.78 µg/mL (≈ 1.44 µM) | 0.78 µg/mL (≈ 1.44 µM) | 0.78 µg/mL (≈ 1.44 µM) | 0.78 (≈ 1.44 µM) | 0.78 µg/mL (≈ 1.44 µM) | 0.78 µg/mL (≈ 1.44 µM) | 0.78 µg/mL (≈ 1.44 µM) |
| O=C(O)c1ccc(-n2cc(CNc3cc(Cl)cc(C(F)(F)F)c3)c(-c3ccc(C(F)(F)F)cc3)n2)cc1 | 0.78 (≈ 1.44 µM) | 0.78 (≈ 1.44 µM) | 0.78 µg/mL (≈ 1.44 µM) | 0.78 µg/mL (≈ 1.44 µM) | 0.78 µg/mL (≈ 1.44 µM) | 1.56 (≈ 2.89 µM) | 0.78 µg/mL (≈ 1.44 µM) | 0.78 µg/mL (≈ 1.44 µM) | 6.25 µg/mL (≈ 11.6 µM) |
| O=C(O)c1ccc(-n2cc(CNc3ccc(C(=O)O)c(C(F)(F)F)c3)c(-c3ccc(C(F)(F)F)cc3)n2)cc1 | 50 (≈ 91 µM) | 50 (≈ 91 µM) | inactive | inactive | inactive | 50 (≈ 91 µM) | inactive | inactive | inactive |
| O=C(O)c1ccc(-n2cc(CNc3cc(Br)cc(C(F)(F)F)c3)c(-c3ccc(C(F)(F)F)cc3)n2)cc1 | 0.78 (≈ 1.33 µM) | 0.78 (≈ 1.33 µM) | 3.12 µg/mL (≈ 5.34 µM) | 0.78 µg/mL (≈ 1.33 µM) | 0.78 µg/mL (≈ 1.33 µM) | 1.56 (≈ 2.67 µM) | 0.78 µg/mL (≈ 1.33 µM) | 0.78 µg/mL (≈ 1.33 µM) | 0.78 µg/mL (≈ 1.33 µM) |
| O=C(O)c1ccc(-n2cc(CNc3ccc(F)c(Cl)c3F)c(-c3ccc(C(F)(F)F)cc3)n2)cc1 | 1.56 (≈ 3.07 µM) | 1.56 (≈ 3.07 µM) | 1.56 µg/mL (≈ 3.07 µM) | 1.56 µg/mL (≈ 3.07 µM) | 1.56 µg/mL (≈ 3.07 µM) | 1.56 (≈ 3.07 µM) | 0.78 µg/mL (≈ 1.54 µM) | 1.56 µg/mL (≈ 3.07 µM) | 6.25 µg/mL (≈ 12.3 µM) |
| O=C(O)c1ccc(-n2cc(CNc3ccc(Br)c(C(F)(F)F)c3)c(-c3ccc(C(F)(F)F)cc3)n2)cc1 | 3.12 (≈ 5.34 µM) | 3.12 (≈ 5.34 µM) | 0.78 µg/mL (≈ 1.33 µM) | 3.12 µg/mL (≈ 5.34 µM) | 3.12 µg/mL (≈ 5.34 µM) | 12.5 (≈ 21.4 µM) | 3.12 µg/mL (≈ 5.34 µM) | 0.78 µg/mL (≈ 1.33 µM) | – |
| N#Cc1ccc(NCc2cn(-c3ccc(C(=O)O)cc3)nc2-c2ccc(C(F)(F)F)cc2)cc1C(F)(F)F | 1.56 (≈ 2.94 µM) | 1.56 (≈ 2.94 µM) | 0.78 µg/mL (≈ 1.47 µM) | 1.56 µg/mL (≈ 2.94 µM) | 0.78 µg/mL (≈ 1.47 µM) | 3.12 (≈ 5.88 µM) | 0.78 µg/mL (≈ 1.47 µM) | 6.25 µg/mL (≈ 11.8 µM) | 12.5 µg/mL (≈ 23.6 µM) |
| O=C(O)c1ccc(-n2cc(CNc3cccc(OC(F)(F)F)c3)c(-c3ccc(C(F)(F)F)cc3)n2)cc1 | 0.78 (≈ 1.5 µM) | 0.78 (≈ 1.5 µM) | 0.78 µg/mL (≈ 1.5 µM) | 50 µg/mL (≈ 95.9 µM) | 0.78 µg/mL (≈ 1.5 µM) | 3.12 (≈ 5.98 µM) | 0.78 µg/mL (≈ 1.5 µM) | 0.78 µg/mL (≈ 1.5 µM) | 3.12 µg/mL (≈ 5.98 µM) |
| O=C(O)c1ccc(-n2cc(CNc3cc(F)c(C(F)(F)F)c(F)c3)c(-c3ccc(C(F)(F)F)cc3)n2)cc1 | 1.56 (≈ 2.88 µM) | 1.56 (≈ 2.88 µM) | 1.56 µg/mL (≈ 2.88 µM) | 1.56 µg/mL (≈ 2.88 µM) | 1.56 µg/mL (≈ 2.88 µM) | 3.12 (≈ 5.76 µM) | 0.78 µg/mL (≈ 1.44 µM) | 6.25 µg/mL (≈ 11.5 µM) | 12.5 µg/mL (≈ 23.1 µM) |
| O=C(O)c1ccc(-n2cc(CNc3cc(F)c(C(F)(F)F)cc3F)c(-c3ccc(C(F)(F)F)cc3)n2)cc1 | 0.78 (≈ 1.44 µM) | 0.78 (≈ 1.44 µM) | 0.78 µg/mL (≈ 1.44 µM) | 0.78 µg/mL (≈ 1.44 µM) | 0.78 µg/mL (≈ 1.44 µM) | – | 0.78 µg/mL (≈ 1.44 µM) | 0.78 µg/mL (≈ 1.44 µM) | 1.56 µg/mL (≈ 2.88 µM) |
| O=C(O)c1ccc(-n2cc(CNc3ccc(Br)c(Cl)c3F)c(-c3ccc(C(F)(F)F)cc3)n2)cc1 | – | – | – | – | – | – | – | – | 0.78 µg/mL (≈ 1.37 µM) |
| O=C(O)c1ccc(-n2cc(CNc3ccc(F)cc3)c(-c3ccc(C(F)(F)F)cc3)n2)cc1 | 6.25 (≈ 13.7 µM) | 3.12 (≈ 6.85 µM) | 6.25 µg/mL (≈ 13.7 µM) | 6.25 µg/mL (≈ 13.7 µM) | 12.5 µg/mL (≈ 27.4 µM) | 12.5 (≈ 27.4 µM) | 1.56 µg/mL (≈ 3.43 µM) | 6.25 µg/mL (≈ 13.7 µM) | 25 µg/mL (≈ 54.9 µM) |
